Test results taken from ChEMBL document CHEMBL1140169, “Discovery of novel PPAR ligands by a virtual screening approach based on pharmacophore modeling, 3D shape, and electrostatic similarity screening” (J Med Chem, 2008).
Calls of active or inactive are those of the source. The calls are words filed in the database; no cut-off is given here.

Legend:
[1] = molecular target: T1, Peroxisome proliferator-activated receptor gamma (Homo sapiens, UniProt P37231)
T1 sequence (P37231 whole entry): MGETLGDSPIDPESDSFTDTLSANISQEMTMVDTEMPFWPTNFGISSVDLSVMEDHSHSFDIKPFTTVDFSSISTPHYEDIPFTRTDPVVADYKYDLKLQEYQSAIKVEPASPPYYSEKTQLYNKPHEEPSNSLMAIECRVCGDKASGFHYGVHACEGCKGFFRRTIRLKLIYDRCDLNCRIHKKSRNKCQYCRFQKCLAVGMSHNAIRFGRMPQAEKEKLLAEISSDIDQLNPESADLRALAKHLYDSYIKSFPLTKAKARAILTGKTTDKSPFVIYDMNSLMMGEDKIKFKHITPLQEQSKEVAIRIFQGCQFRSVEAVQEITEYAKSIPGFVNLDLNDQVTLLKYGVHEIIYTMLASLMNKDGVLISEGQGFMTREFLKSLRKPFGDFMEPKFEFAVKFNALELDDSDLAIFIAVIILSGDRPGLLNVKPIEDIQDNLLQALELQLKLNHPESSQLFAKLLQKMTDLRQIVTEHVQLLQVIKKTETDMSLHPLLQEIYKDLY

[2] = molecular target: T2, Peroxisome proliferator-activated receptor delta (Homo sapiens) (UniProt Q03181); test: Antagonist activity at human PPARdelta ligand binding domain expressed in MEF cells co-transfected with Gal4-DBD assessed as reduction of L165041-induced transactivation response at 1 uM by luciferase reporter gene assay; type: cell-based
T2 sequence (whole entry): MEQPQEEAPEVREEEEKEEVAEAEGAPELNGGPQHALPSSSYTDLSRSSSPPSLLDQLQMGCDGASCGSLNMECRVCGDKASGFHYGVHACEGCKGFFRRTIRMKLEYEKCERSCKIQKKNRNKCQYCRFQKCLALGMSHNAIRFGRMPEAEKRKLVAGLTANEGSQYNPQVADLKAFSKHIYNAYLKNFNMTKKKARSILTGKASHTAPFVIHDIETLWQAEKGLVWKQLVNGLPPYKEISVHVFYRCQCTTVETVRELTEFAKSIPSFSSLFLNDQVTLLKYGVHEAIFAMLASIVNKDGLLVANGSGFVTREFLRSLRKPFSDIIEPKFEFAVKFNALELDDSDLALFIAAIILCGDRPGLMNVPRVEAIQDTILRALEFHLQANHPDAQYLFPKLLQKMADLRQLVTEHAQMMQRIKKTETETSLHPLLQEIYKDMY
Summary of the method: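 MEFs transfected with Gal4-hPPARδ-LBD, UAS-luciferase reporter and CMV-β-gal. Starting 6 h post-transfection, cells were co-treated with 1 µM L165041 and a range of compound doses. After 18 h, β-gal-normalized luciferase was compared with the L165041 response. Triplicates measured in duplicate.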

[3] = molecular target: T3, Peroxisome proliferator-activated receptor delta (Homo sapiens, UniProt Q03181); test: Displacement of fluorescent pan PPAR agonist form GST-tagged human PPARdelta ligand binding domain by FRET assay
T3 sequence (Q03181 whole entry): T2 sequence (whole entry)
Summary of the method: (§1)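 TR-FRET (LanthaScreen) competitive binding: purified GST-tagged PPAR LBD labelled with terbium anti-GST antibody, with a fluorescent pan-PPAR agonist tracer. Displacement was read as RFU over dose-response series in triplicate. IC50 came from a one-site sigmoidal fit. Reference ligands were GW7647 (PPARα) and L165041 (PPARδ).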

[4] = molecular target: T4, Peroxisome proliferator-activated receptor alpha (Homo sapiens) (UniProt Q07869); test: Activation of human PPARalpha ligand binding domain expressed in mouse Hepa 1-6 cells co-transfected with fused Gal4-DBD at 0.1 to 10 uM by luciferase reporter gene assay relative to control; type: cell-based
T4 sequence (whole entry): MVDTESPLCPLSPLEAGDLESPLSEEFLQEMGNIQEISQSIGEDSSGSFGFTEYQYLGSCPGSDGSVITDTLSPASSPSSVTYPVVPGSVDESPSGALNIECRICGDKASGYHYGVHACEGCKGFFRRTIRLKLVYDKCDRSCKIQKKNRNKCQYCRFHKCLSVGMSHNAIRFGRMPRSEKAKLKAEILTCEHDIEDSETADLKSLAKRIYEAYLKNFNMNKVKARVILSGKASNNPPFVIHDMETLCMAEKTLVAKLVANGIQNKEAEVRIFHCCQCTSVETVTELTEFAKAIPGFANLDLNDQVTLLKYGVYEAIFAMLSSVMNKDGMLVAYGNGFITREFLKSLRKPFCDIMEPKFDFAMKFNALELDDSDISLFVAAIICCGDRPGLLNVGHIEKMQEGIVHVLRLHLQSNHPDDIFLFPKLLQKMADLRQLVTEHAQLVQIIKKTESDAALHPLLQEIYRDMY
Summary of the method: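 Hepa 1-6 cells (MEM, 10% FCS, penicillin/streptomycin) transfected at 50–70% confluence using Metafectene with Gal4-hPPARα-LBD (0.001 µg plus 0.099 µg pBSK), 4xUAS-TK-Luc reporter and CMV-β-galactosidase. Six hours later, compound was added at 0.1, 1 and 10 µM. Lysis and luminometry after 18 h. Luciferase normalized to β-gal, expressed as fold induction over 0.1% DMSO vehicle. Triplicates, each measured in duplicate.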

[5] = molecular target: T5, Peroxisome proliferator-activated receptor gamma (Homo sapiens) (UniProt P37231); test: Activation of human PPARgamma ligand binding domain expressed in MEF cells co-transfected with fused Gal4-DBD at 10 uM after 18 hrs by luciferase reporter gene assay relative to rosiglitazone; type: cell-based
T5 sequence (whole entry): T1 sequence (P37231 whole entry)
Summary of the method: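 MEFs (DMEM, 10% calf serum) transfected with Gal4-hPPARγ-LBD, 4xUAS-TK-Luc and CMV-β-gal by Metafectene. Compound at 10 µM was added 6 h later and luciferase/β-gal read after 18 h. Activity is expressed as percent of the response to 1 µM rosiglitazone. Triplicates measured in duplicate.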

[6] = molecular target: T4, Peroxisome proliferator-activated receptor alpha (Homo sapiens); test: Activation of human PPARalpha ligand binding domain expressed in mouse Hepa 1-6 cells co-transfected with fused Gal4-DBD at 10 uM after 18 hrs by luciferase reporter gene assay relative to GW-7647; type: cell-based
Summary of the method: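 Gal4-hPPARα-LBD/UAS-luciferase transactivation in Hepa 1-6 cells (Metafectene transfection, β-gal normalization). Compound at 10 µM was added 6 h post-transfection and read 18 h later. Activity is given as percent of the response to 30 nM GW7647. Triplicates measured in duplicate.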

[7] = molecular target: T6, Peroxisome proliferator-activated receptor alpha (Homo sapiens, UniProt Q07869); test: Displacement of fluorescent pan PPAR agonist form GST-tagged human PPARalpha ligand binding domain by FRET assay
T6 sequence (Q07869 whole entry): T4 sequence (whole entry)
Summary of the method: as §1

| Structure (SMILES) | IC50 [1] | Activity [2] | IC50 [3] | Activity [4] | Activity [5] | Activity [6] | IC50 [7] |
| --- | --- | --- | --- | --- | --- | --- | --- |
| COC(=O)c1ccc(NC(=O)C[C@H]2C(=O)N(c3cccc(OC)c3)C(=O)N2Cc2ccc(OC)cc2)cc1 | 13 µM | Active | 7.2 µM | Active | 20% | – | – |
| CCOC(=O)C[C@H](C)NC(=O)c1csc(C2CCN(C(=O)c3c(F)cccc3Cl)CC2)n1 | 44 µM | – | – | Active | 15% | 20% | – |
| O=C(O)c1ccc(COc2ccc3ccccc3c2/C=N/c2ccc(N3CCOCC3)cc2)cc1 | – | – | 34 µM | Active | – | 15% | 43 µM |
| CCOC(=O)N1CCc2c(sc(NC(=O)Cc3ccc(OC)cc3)c2C(=O)Nc2ccc(C(=O)OC)cc2)C1 | – | – | – | Active | – | 40% | 1.5 µM |
| CCn1c(SCC(=O)Nc2ccc(C(=O)O)cc2)nnc1-c1cc2cccc(OC)c2o1 | – | – | 390 µM | Active | – | 15% | 1 µM |
